Data: ChEMBL document CHEMBL1806372, “Cytotoxic ring A-modified steroid analogues derived from Grundmann's ketone” (Eur J Med Chem, 2011)
The source made the active and inactive calls. The calls are words filed in the database; no cut-off is given here.

Legend:
ACHN = test: Growth inhibition of human ACHN cells assessed as cell growth at 10^-5 M after 48 hrs by sulforhodamine B assay; assay type: functional; conditions: read-out: Activity
Outline: (§1)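 NCI 60-cell panel single high-dose screen: compound applied at 10^-5 M for 48 h, endpoint by sulforhodamine B protein-binding dye. Values reported as growth percent of treated cells relative to untreated control cells.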

HCT-116 = test: Growth inhibition of human HCT116 cells assessed as cell growth at 10^-5 M after 48 hrs by sulforhodamine B assay; assay type: functional; conditions: HCT-116, 48 h, read-out: Activity; outline: as §1
PC-3 = test: Growth inhibition of human PC3 cells assessed as cell growth at 10^-5 M after 48 hrs by sulforhodamine B assay; assay type: functional; conditions: PC-3, 48 h, read-out: Activity
Outline: (§2)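 NCI-60 single high-dose screen run under the NCI protocol. Cells were incubated with compound at 10^-5 M for 48 h. The end point was determined by sulforhodamine B protein staining. Results are reported as percent growth of treated cells relative to untreated control cells.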

SNB-19 = test: Growth inhibition of human SNB19 cells assessed as cell growth at 10^-5 M after 48 hrs by sulforhodamine B assay; assay type: functional; conditions: SNB-19, 48 h, read-out: Activity
Outline: (§3)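 NCI 60-cell panel single-dose screen under the NCI protocol. Cells are exposed to compound at one concentration (10^-5 M) for 48 h. The end point is protein staining with sulforhodamine B. Each line is reported as percent growth of treated cells relative to untreated control cells.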

786-0 = test: Growth inhibition of human 786-0 cells assessed as cell growth at 10^-5 M after 48 hrs by sulforhodamine B assay; assay type: functional; conditions: 786-0, 48 h, read-out: Activity; outline: as §1
KM12 = test: Growth inhibition of human KM12 cells assessed as cell growth at 10^-5 M after 48 hrs by sulforhodamine B assay; assay type: functional; conditions: KM12, 48 h, read-out: Activity; outline: as §1
OVCAR-3 = test: Growth inhibition of human OVCAR3 cells assessed as cell growth at 10^-5 M after 48 hrs by sulforhodamine B assay; assay type: functional; conditions: OVCAR-3, 48 h, read-out: Activity; outline: as §2
Yarrowia lipolytica = test: Antifungal activity against Yarrowia lipolytica assessed as zone of inhibition at 5 uL and 28 degC after 36 hrs by disk diffusion method; assay type: functional
Outline: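 Agar disc diffusion with the test compound applied as a 1% (w/v) DMSO solution. Yeasts were grown on AC agar and Aspergillus niger on potato dextrose broth agar, each strain spread evenly. Plates were covered and kept 36 h at 28 °C, and the inhibition zone diameter was read in mm. Clotrimazole served as reference.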

HOP-92 = test: Growth inhibition of human HOP92 cells assessed as cell growth at 10^-5 M after 48 hrs by sulforhodamine B assay; assay type: functional; conditions: HOP-92, 48 h, read-out: Activity; outline: as §1
RPMI-8226 = test: Growth inhibition of human RPMI8226 cells assessed as cell growth at 10^-5 M after 48 hrs by sulforhodamine B assay; assay type: functional; conditions: RPMI-8226, 48 h, read-out: Activity; outline: as §2
BT-549 = test: Growth inhibition of human BT549 cells assessed as cell growth at 10^-5 M after 48 hrs by sulforhodamine B assay; assay type: functional; conditions: BT-549, 48 h, read-out: Activity; outline: as §1
SK-OV-3 = test: Growth inhibition of human SKOV3 cells assessed as cell growth at 10^-5 M after 48 hrs by sulforhodamine B assay; assay type: functional; conditions: SK-OV-3, 48 h, read-out: Activity; outline: as §3
OVCAR-8 = test: Growth inhibition of human OVCAR8 cells assessed as cell growth at 10^-5 M after 48 hrs by sulforhodamine B assay; assay type: functional; conditions: OVCAR-8, 48 h, read-out: Activity; outline: as §2
Staphylococcus equorum = test: Antibacterial activity against Staphylococcus equorum assessed as zone of inhibition at 5 uL and 32 degC after 36 hrs at by disk diffusion method; assay type: functional
Outline: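 Disc diffusion on AC agar, each strain spread evenly over the medium; test compounds given as 1% (w/v) DMSO solutions. Plates covered and incubated 36 h at 32 °C, then the diameter of the zone of inhibited growth measured in mm. Tetracycline served as antibacterial reference.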

SF-295 = test: Growth inhibition of human SF295 cells assessed as cell growth at 10^-5 M after 48 hrs by sulforhodamine B assay; assay type: functional; conditions: SF-295, 48 h, read-out: Activity; outline: as §2
CAKI-1 = test: Growth inhibition of human Caki1 cells assessed as cell growth at 10^-5 M after 48 hrs by sulforhodamine B assay; assay type: functional; conditions: CAKI-1, 48 h, read-out: Activity; outline: as §1
SN12C = test: Growth inhibition of human SN12C cells assessed as cell growth at 10^-5 M after 48 hrs by sulforhodamine B assay; assay type: functional; conditions: read-out: Activity; outline: as §3
UO-31 = test: Growth inhibition of human UO31 cells assessed as cell growth at 10^-5 M after 48 hrs by sulforhodamine B assay; assay type: functional; conditions: UO-31, 48 h, read-out: Activity; outline: as §3
HL-60 = test: Cytotoxicity against human HL60 cells after 24 hrs by MTT assay; assay type: functional, cell-based; conditions: HL-60, 24 h
Outline: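 HL-60 cells kept in RPMI 1640 with 10% FBS, no antibiotics, 37 °C, humidified 5% CO2. Cells (9 × 10^5 cells/mL) exposed to compound in 96-well plates for 24 h at 37 °C. MTT in PBS (5 mg/mL) added for 2 h, then DMSO, shaken 1 h and read photometrically. IC50 determined; cisplatin reference.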

U-251 = test: Growth inhibition of human U251 cells assessed as cell growth at 10^-5 M after 48 hrs by sulforhodamine B assay; assay type: functional; conditions: U-251, 48 h, read-out: Activity; outline: as §3
[1] = Growth inhibition of human Hs 578T cells assessed as cell growth at 10^-5 M after 48 hrs by sulforhodamine B assay; assay type: functional; conditions: read-out: Activity; outline: as §1
NCI-H23 = test: Growth inhibition of human NCI-H23 cells assessed as cell growth at 10^-5 M after 48 hrs by sulforhodamine B assay; assay type: functional; conditions: NCI-H23, 48 h, read-out: Activity; outline: as §2
SK-MEL-2 = test: Growth inhibition of human SK-MEL-2 cells assessed as cell growth at 10^-5 M after 48 hrs by sulforhodamine B assay; assay type: functional; conditions: SK-MEL-2, 48 h, read-out: Activity; outline: as §2
CCRF-CEM = test: Growth inhibition of human CCRF-CEM cells assessed as cell growth at 10^-5 M after 48 hrs by sulforhodamine B assay; assay type: functional; conditions: read-out: Activity; outline: as §1
NCI-H522 = test: Growth inhibition of human NCI-H522 cells assessed as cell growth at 10^-5 M after 48 hrs by sulforhodamine B assay; assay type: functional; conditions: NCI-H522, 48 h, read-out: Activity; outline: as §2
K562 = test: Growth inhibition of human K562 cells assessed as cell growth at 10^-5 M after 48 hrs by sulforhodamine B assay; assay type: functional; conditions: K562, 48 h, read-out: Activity; outline: as §1
SF-268 = test: Growth inhibition of human SF268 cells assessed as cell growth at 10^-5 M after 48 hrs by sulforhodamine B assay; assay type: functional; conditions: SF-268, 48 h, read-out: Activity; outline: as §2
A498 = test: Growth inhibition of human A498 cells assessed as cell growth at 10^-5 M after 48 hrs by sulforhodamine B assay; assay type: functional; conditions: A498, 48 h, read-out: Activity; outline: as §1
A549 = test: Growth inhibition of human A549 cells assessed as cell growth at 10^-5 M after 48 hrs by sulforhodamine B assay; assay type: functional; conditions: A549, 48 h, read-out: Activity; outline: as §1

| Compound | growth at 10 µM (ACHN) | growth at 10 µM (HCT-116) | growth at 10 µM (PC-3) | growth at 10 µM (SNB-19) | growth at 10 µM (786-0) | growth at 10 µM (KM12) | growth at 10 µM (OVCAR-3) | diameter of the inhibition zone (DIZ) (Yarrowia lipolytica) | growth at 10 µM (HOP-92) | growth at 10 µM (RPMI-8226) | growth at 10 µM (BT-549) | growth at 10 µM (SK-OV-3) | growth at 10 µM (OVCAR-8) | diameter of the inhibition zone (DIZ) (Staphylococcus equorum) | growth at 10 µM (SF-295) | growth at 10 µM (CAKI-1) | growth at 10 µM (SN12C) | growth at 10 µM (UO-31) | IC50 (HL-60) | growth at 10 µM (U-251) | further results |
| --- | --- | --- | --- | --- | --- | --- | --- | --- | --- | --- | --- | --- | --- | --- | --- | --- | --- | --- | --- | --- | --- |
| CC(C)CCC[C@@H](C)[C@H]1CC[C@H]2[C@@H]3CCN4C(=O)CCC(=O)N4[C@@H]3CC[C@]12C | 90% | 95% | 70.5% | 162% | 83.8% | 105% | 104% | 15 mm | 77.5% | 56.6% | 84.7% | 99.3% | 93.5% | 9 mm | 88.6% | 73.5% | 88% | 76.3% | 30000 nM | 106% | growth at 10 µM [1]: 97%; growth at 10 µM (NCI-H23): 87%; growth at 10 µM (SK-MEL-2): 114%; growth at 10 µM (CCRF-CEM): 87.4%; growth at 10 µM (NCI-H522): 80.2%; growth at 10 µM (K562): 91%; growth at 10 µM (SF-268): 74.5%; growth at 10 µM (A498): 89.2%; growth at 10 µM (A549): 84.1% |
| CC(C)CCC[C@@H](C)[C@H]1CC[C@H]2C3=CC[C@@H]4C(=O)C=CC(=O)[C@@H]4[C@@H]3CC[C@]12C | 4.54% | 3.29% | 9.01% | 7.34% | -5.66% | -10.1% | 2.72% | inactive | -28.9% | 8.72% | -1.63% | 10.5% | 0.17% | inactive | -25.6% | -56.3% | 20.1% | -67.9% | 700 nM | 11.5% | growth at 10 µM [1]: 8.12%; growth at 10 µM (NCI-H23): 8.4%; growth at 10 µM (SK-MEL-2): 41.9%; growth at 10 µM (CCRF-CEM): 17%; growth at 10 µM (NCI-H522): -46.1%; growth at 10 µM (K562): 9.94%; growth at 10 µM (SF-268): -61.2%; growth at 10 µM (A498): -6.21%; growth at 10 µM (A549): 8.75% |
| CC(C)CCC[C@@H](C)[C@H]1CC[C@H]2C3=CCn4c(=O)ccc(=O)n4[C@@H]3CC[C@]12C | -95.1% | -44.6% | -85.5% | -100% | -100% | -65.5% | -96.5% | 7 mm | -94% | -41.5% | -30.9% | -100% | -39.7% | inactive | -99.5% | -91.6% | -97.7% | -88.5% | 30 nM | -96.9% | growth at 10 µM [1]: -12.2%; growth at 10 µM (NCI-H23): -55.4%; growth at 10 µM (SK-MEL-2): -93%; growth at 10 µM (CCRF-CEM): -2.44%; growth at 10 µM (NCI-H522): -66.1%; growth at 10 µM (K562): -40%; growth at 10 µM (SF-268): -92.3%; growth at 10 µM (A498): -94.8%; growth at 10 µM (A549): -79.3% |
